Results published in ChEMBL document CHEMBL4368911, “Metal-Binding Pharmacophore Library Yields the Discovery of a Glyoxalase 1 Inhibitor” (J Med Chem, 2019).
Calls of active or inactive are those of the source. The rule behind the calls is not given here.

How the values were obtained:
[1] = molecular target: T1, Lactoylglutathione lyase (Homo sapiens, UniProt Q04760); experiment: Inhibition recombinant human N-terminal 6His-tagged GLO1 (2 to 184 residues) expressed in Escherichia coli using MG as substrate preincubated for 15 to 20 mins followed by substrate addition and measured every 1 min for 8 mins
How it was run: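 Recombinant human GLO1, 40 ng per well, preincubated 15–20 min with inhibitor in 100 mM sodium phosphate pH 7.0. Substrate was GSH + MG hemithioacetal, premixed 20 min at room temperature; DMSO ≤5% final. Absorbance at 240 nm read every 1 min for 8 min. Rates compared with no-inhibitor controls after background subtraction. Chugai-1 as reference.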
Target sequence in this assay (Q04760 whole entry, the tested form may be a part): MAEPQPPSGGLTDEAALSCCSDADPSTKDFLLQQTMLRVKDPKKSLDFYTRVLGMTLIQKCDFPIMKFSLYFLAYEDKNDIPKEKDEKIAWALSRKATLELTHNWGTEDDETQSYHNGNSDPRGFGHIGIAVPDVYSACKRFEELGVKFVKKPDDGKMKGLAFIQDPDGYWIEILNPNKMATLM

[2] = test system: Mus musculus; experiment: In-vivo inhibition of GLO1 in FVB/NJ mouse assessed as increase in methylglyoxal accumulation at 12.5 mg/kg, ip measured at 30 mins post dose by LC-MS/MS analysis relative to control; format: functional
How it was run: (§1)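 Brain MG measured 30–240 min after i.p. dosing and compared with vehicle-treated mice. Brains taken after PBS perfusion under isoflurane, then acetonitrile extraction, homogenization, centrifugation and filtration. LC-MS/MS quantified against an 11-point calibration (5–5000 ng/mL) in blank brain matrix. Expressed per mg brain tissue.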

[3] = Drug uptake in FVB/NJ mouse brain at 25 mg/kg, ip measured after 240 mins post dose by LC-MS/MS analysis; format: ADME, organism-based; settings: read-out: Drug uptake
How it was run: (§2)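 Single i.p. dose, then brain sampled at 30, 60, 120 or 240 min, n = 3 per time point. Mice anesthetized with isoflurane and perfused with PBS through the left ventricle. Brains minced, extracted with acetonitrile, bead-homogenized, centrifuged and filtered. LC-MS/MS against an 11-point calibration (5–5000 ng/mL) spiked into blank brain. Median reported as ng/mg wet brain.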

[4] = Drug uptake in FVB/NJ mouse brain at 25 mg/kg, ip measured after 120 mins post dose by LC-MS/MS analysis; format: ADME, organism-based; settings: read-out: Drug uptake; how it was run: as §2
[5] = Drug uptake in FVB/NJ mouse brain at 12.5 mg/kg, ip measured after 30 mins post dose by LC-MS/MS analysis; format: ADME, organism-based; settings: read-out: Drug uptake; how it was run: as §2
[6] = Drug uptake in FVB/NJ mouse brain at 25 mg/kg, ip measured after 30 mins post dose by LC-MS/MS analysis; format: ADME, organism-based; settings: read-out: Drug uptake; how it was run: as §2
[7] = Drug uptake in FVB/NJ mouse brain at 12.5 mg/kg, ip measured after 120 mins post dose by LC-MS/MS analysis; format: ADME, organism-based; settings: read-out: Drug uptake; how it was run: as §2
[8] = Drug uptake in FVB/NJ mouse brain at 12.5 mg/kg, ip measured after 240 mins post dose by LC-MS/MS analysis; format: ADME, organism-based; settings: read-out: Drug uptake; how it was run: as §2
[9] = Toxicity in FVB/NJ mouse up to 100 mg/kg, ip; format: organism-based; settings: in vivo
How it was run: (§3)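 Toxicity in mice judged by observation after i.p. dosing.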

[10] = Drug uptake in FVB/NJ mouse brain at 25 mg/kg, ip measured after 60 mins post dose by LC-MS/MS analysis; format: ADME, organism-based; settings: read-out: Drug uptake; how it was run: as §2
[11] = test system: Mus musculus; experiment: Antidepressant-like activity in FVB/NJ mouse assessed as reduction in immobility at 12.5 mg/kg, ip measured after 120 mins by forced swim test; format: functional, organism-based
How it was run: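 Mice 108–148 days old, 12 h light–dark cycle, tested in the light phase. Each mouse got vehicle (8% DMSO, 18% Tween, […]) on one day and drug on the other, i.p., counterbalanced, about 3 weeks apart. FST run 2 h post-injection: 6 min in a bucket filled 48 cm with 23–25 water. Immobility time analysed by ANOVA with sex and test order as factors.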

[12] = Drug uptake in FVB/NJ mouse brain at 12.5 mg/kg, ip measured after 60 mins post dose by LC-MS/MS analysis; format: ADME, organism-based; settings: read-out: Drug uptake; how it was run: as §2
[13] = test system: Mus musculus; experiment: In-vivo inhibition of GLO1 in FVB/NJ mouse assessed as increase in methylglyoxal accumulation at 12.5 mg/kg, ip measured at 240 mins post dose by LC-MS/MS analysis relative to control; format: functional; settings: in the assay text read “25 mg/kg” for “12.5 mg/kg”; how it was run: as §1
[14] = Toxicity in FVB/NJ mouse at =>50 mg/kg, ip; format: organism-based; settings: in vivo; how it was run: as §3
[15] = molecular target: T1, Lactoylglutathione lyase; experiment: Inhibition of human GLO1
Target sequence in this assay (Q04760 whole entry, the tested form may be a part): as above

[16] = molecular target: T1, Lactoylglutathione lyase; experiment: Inhibition recombinant human N-terminal 6His-tagged GLO1 (2 to 184 residues) expressed in Escherichia coli at 50 uM using MG as substrate preincubated for 15 to 20 mins followed by substrate addition and measured every 1 min for 8 mins
Target sequence in this assay (Q04760 2-184 limits assumed): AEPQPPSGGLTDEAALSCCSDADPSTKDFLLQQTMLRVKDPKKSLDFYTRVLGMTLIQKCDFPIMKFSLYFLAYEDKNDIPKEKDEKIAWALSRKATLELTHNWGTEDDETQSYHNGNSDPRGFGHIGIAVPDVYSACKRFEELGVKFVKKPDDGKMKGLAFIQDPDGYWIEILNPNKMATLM

SMILES	IC50 [1] [µM]	further results
CS(=O)(=O)Nc1ccc(N2CCCCC2)c2cccnc12	> 100	–
CS(=O)(=O)Nc1cccc2ncccc12	> 200	–
CNS(=O)(=O)c1cccc2cccnc12	> 200	–
CS(=O)(=O)Nc1ccc(-c2ccc(F)c(F)c2)c2cccnc12	13.9	–
O=S(=O)(Nc1cccc2cccnc12)c1ccccc1	8.5	–
O=S(=O)(Nc1ccc(CCc2ccccc2)c2cccnc12)c1ccccn1	0.79	–
CS(=O)(=O)Nc1ccc(-c2ccco2)c2cccnc12	11.9	–
N#Cc1cccc(S(=O)(=O)Nc2cccc3cccnc23)c1	7.3	–
Cc1ccc2cccc(NS(C)(=O)=O)c2n1	43	–
CS(=O)(=O)Nc1ccc(N2CCOCC2)c2cccnc12	> 100	–
COc1ccc(-c2ccc(NS(=O)(=O)c3ccccn3)c3ncccc23)cc1Cl	0.59	–
COc1cc(CCc2cc(NS(=O)(=O)c3ccccn3)c3ncccc3c2)cc(OC)c1	0.46 to 0.463	fold change (FC) [2]: 11; concentration at 4 h [3]: 8300 ng/g; concentration at 2 h [4]: 18900 ng/g; concentration at 0.5 h [5]: 2100 ng/g; concentration at 0.5 h [6]: 400 ng/g; concentration at 2 h [7]: 6000 ng/g; concentration at 4 h [8]: 2200 ng/g; Activity [9]: Non-Toxic; concentration at 1 h [10]: 6700 ng/g; Activity [11]: Active; concentration at 1 h [12]: 14400 ng/g; fold change (FC) [13]: 13
O=S(=O)(CCCc1ccccc1)Nc1cccc2cccnc12	4.6	–
Cc1ccc2cccc(NS(=O)(=O)c3ccccc3)c2n1	14.5	–
O=S(=O)(Nc1ccc(-c2ccc(Cl)cc2)c2cccnc12)c1ccccn1	0.48	Activity [14]: Toxic
O=C1Cc2cc(S(=O)(=O)Nc3cccc4cccnc34)ccc2N1	6.6	–
CS(=O)(=O)Nc1cccc2ccncc12	> 200	–
CS(=O)(=O)Nc1ccc(-c2ccc3c(c2)OCO3)c2cccnc12	11.2	–
O=S(=O)(Nc1cccc2cccnc12)c1ccc2c(c1)OCO2	6.1	–
O=S(=O)(Nc1cccc2cccnc12)c1ccc(F)cc1	7.5	–

SMILES	IC50 [1] [µM]	further results
COc1ccccc1S(=O)(=O)Nc1cccc2cccnc12	> 20	–
Cn1cc(S(=O)(=O)Nc2cccc3cccnc23)cn1	> 20	–
CS(=O)(=O)Oc1cccc2cccnc12	> 200	–
CSc1nc2ccc(S(=O)(=O)Nc3cccc4cccnc34)cc2s1	3.9	–
COc1cccc(-c2ccc(NS(=O)(=O)c3ccccn3)c3ncccc23)c1	1.04	–
N#Cc1ccc(S(=O)(=O)Nc2cccc3cccnc23)cc1	6.6	–
N#Cc1ccccc1S(=O)(=O)Nc1cccc2cccnc12	> 20	–
O=S(=O)(Nc1cc(CCc2ccccc2)cc2cccnc12)c1ccccn1	1.21	–
CC(C)S(=O)(=O)Nc1cccc2cccnc12	> 20	–
COC(=O)c1c(C)cc(Oc2cc(C)cc(O)c2O)cc1O	–	Ki [15]: 0.23 µM
O=S(=O)(Nc1ccc(CCc2ccc(F)cc2)c2cccnc12)c1ccccn1	0.79	–
O=S(=O)(Nc1ccc(-c2ccc(F)cc2)c2cccnc12)c1ccccn1	0.72	–
O=S(=O)(Nc1cccc2cccnc12)c1ccc2ncsc2c1	3.9	–
CC(=O)Nc1cccc2cccnc12	> 200	–
O=S(=O)(Nc1ccc(-c2ccc(Cl)c(Cl)c2)c2cccnc12)c1ccccn1	0.54	–
O=S(=O)(Nc1cccc2cccnc12)c1ccccn1	1.3	–
CS(=O)(=O)Nc1ccc(-c2cccs2)c2cccnc12	15.4	–
COc1cc(OC)cc(-c2ccc(NS(=O)(=O)c3ccccn3)c3ncccc23)c1	1.19	–
O=S(=O)(CCc1ccccc1)Nc1cccc2cccnc12	8.7	–
O=S(=O)(Cc1ccccc1)Nc1cccc2cccnc12	7.6	–

SMILES	IC50 [1] [µM]	further results
CS(=O)(=O)Nc1ccc(-c2ccncc2)c2cccnc12	> 20	–
O=S(=O)(Nc1cccc2cccnc12)c1cccnc1	11.2	–
O=S(=O)(Nc1ccc(-c2cccc(Cl)c2)c2cccnc12)c1ccccn1	0.37	–
COc1ccc(-c2ccc(NS(=O)(=O)c3ccccn3)c3ncccc23)cc1	0.64	–
O=S(=O)(Nc1cc(CCc2ccc(F)cc2)cc2cccnc12)c1ccccn1	1.32	–
CS(=O)(=O)Nc1cccc2cccnc12	18.5	inhibition [16]: > 50%
COc1ccc(S(=O)(=O)Nc2cccc3cccnc23)cc1	7	–
O=S(=O)(Nc1cccc2cccnc12)C1CC1	> 20	–
CS(=O)(=O)Nc1ccc(-c2ccc(Cl)cc2)c2cccnc12	6.2	–
CCCCS(=O)(=O)Nc1cccc2cccnc12	> 20	–
O=S(=O)(Nc1cccc2cccnc12)c1cccs1	4.9	–
O=S(=O)(Nc1cccc2cccnc12)C1CCCCC1	> 20	–
O=S(=O)(Nc1cccc2cccnc12)c1ccc(F)c(F)c1	5.7	–
Cn1cnc(S(=O)(=O)Nc2cccc3cccnc23)c1	5.5	–
CS(=O)(=O)Nc1ccc(-c2cncnc2)c2cccnc12	> 20	–
CS(=O)(=O)Nc1ccc(-c2ccccc2)c2cccnc12	11.5	–
O=S(=O)(Nc1cccc2cccnc12)c1ccc2ccccc2c1	3.6	–
CC(C)(C)c1ccc(S(=O)(=O)Nc2cccc3cccnc23)cc1	4.2	–
O=S(=O)(Nc1ccc(-c2ccccc2)c2cccnc12)c1ccccn1	0.5	–
COc1cccc(S(=O)(=O)Nc2cccc3cccnc23)c1	6.9	–
